Only some compounds are listed: those with a hit (about 2.6% of all), similar ones and a draw of the others.
CHT inh – human CHT choline transport inhibition; B-score at 10 µM; 0.86% of 310,000 active; CHT-expressing cells, membrane potential dye, choline response; stronger effect = lower value; AID 488975;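 active = B-score over 3 SD under the library average, and starting fluorescence ratio not unusually high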;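 also: choline stimulus applied at its EC90 after an EC20 pre-addition; B-score computed on integrated fluorescence ratio after choline addition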
CHT allo act – allosteric activators of human choline transporter CHT; Q9GZV3; CHT-expressing cells, membrane potential dye, choline EC20; stronger effect = higher value; LV-AA mutant CHT in HEK293 cells; B-score at 10 µM; 0.49% of 310,000 active;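 active = initial fluorescence not abnormally high and integrated response B-score, plate-corrected, over 3 SD above library mean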
Rad51 HR inh – Rad51 (human) homologous recombination inhibition. Q06609. hRad51 DNA strand exchange, fluorescence dequenching. inhibition, % at 10 µM. 0.085% of 200,000 active. AID 1385;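 active = inhibition above 40% at the single screening dose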;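 also: 0% = DMSO control wells and 100% = blanks with heterologous ssDNA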
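Test system: preformed human Rad51 ssDNA filaments. Compound dosing: single dose, 10 µM final compound. Incubation: filaments 15 min 37 °C, then compound 30 min. Technique: FRET fluorescence dequenching, excitation 485 nm, emission 520 nm. Read-out basis: percent inhibition from fluorescence, normalised to plate control and blank means. Benchmarks: plate controls and plate blanks.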
Cl transport mod – modulators of human KCC2 chloride dependent transport; KCC2 cells, thallium flux FluoZin-2 fluorescence; B-score of Tl+ flux slope (higher = more flux/activation; lower = inhibition) at 10 µM; 2.2% of 190,000 active; AID 1456;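 active = thallium flux slope and its plate-corrected score both differing from the plate sample mean at a set confidence after two filtering rounds, in either direction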;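 also: slope of fluorescence scaled to starting intensity during 10 to 20 s after thallium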
Target sequence (Q9H2X9 whole entry, looked up): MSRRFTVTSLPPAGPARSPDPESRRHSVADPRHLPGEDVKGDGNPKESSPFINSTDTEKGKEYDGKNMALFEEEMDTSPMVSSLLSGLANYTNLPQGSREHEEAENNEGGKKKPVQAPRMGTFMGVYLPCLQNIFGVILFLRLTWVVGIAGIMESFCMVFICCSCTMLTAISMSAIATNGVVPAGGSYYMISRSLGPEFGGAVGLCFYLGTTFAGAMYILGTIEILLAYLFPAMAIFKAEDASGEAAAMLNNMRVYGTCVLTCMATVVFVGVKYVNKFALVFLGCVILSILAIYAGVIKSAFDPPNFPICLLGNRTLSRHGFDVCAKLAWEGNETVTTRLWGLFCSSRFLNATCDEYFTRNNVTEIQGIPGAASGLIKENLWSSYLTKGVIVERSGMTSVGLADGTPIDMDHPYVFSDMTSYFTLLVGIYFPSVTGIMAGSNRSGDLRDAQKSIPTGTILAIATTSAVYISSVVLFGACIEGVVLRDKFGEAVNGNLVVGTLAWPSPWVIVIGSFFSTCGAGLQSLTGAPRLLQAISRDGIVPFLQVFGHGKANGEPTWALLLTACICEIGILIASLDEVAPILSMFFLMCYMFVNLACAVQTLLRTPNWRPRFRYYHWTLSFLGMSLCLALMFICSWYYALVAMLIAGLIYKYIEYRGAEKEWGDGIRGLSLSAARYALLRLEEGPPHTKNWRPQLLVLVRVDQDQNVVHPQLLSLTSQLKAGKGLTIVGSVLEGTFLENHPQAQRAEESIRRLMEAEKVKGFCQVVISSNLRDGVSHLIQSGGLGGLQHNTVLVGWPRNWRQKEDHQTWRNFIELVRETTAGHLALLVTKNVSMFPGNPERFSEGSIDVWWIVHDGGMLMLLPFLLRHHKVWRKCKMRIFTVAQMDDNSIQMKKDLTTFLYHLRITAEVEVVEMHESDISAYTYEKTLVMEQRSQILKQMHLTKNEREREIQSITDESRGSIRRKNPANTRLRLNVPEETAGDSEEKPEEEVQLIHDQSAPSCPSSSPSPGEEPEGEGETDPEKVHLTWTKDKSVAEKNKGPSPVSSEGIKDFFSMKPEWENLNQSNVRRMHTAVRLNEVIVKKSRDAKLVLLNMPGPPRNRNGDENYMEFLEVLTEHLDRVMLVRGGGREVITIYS
CHT block conf – human CHT inhibition, confirmatory screen; 70% of 2,400 active; CHT activity remaining % of control (stronger effect = lower value), % at 10 µM; shares compounds with CHT inh; CHT-expressing cells, choline membrane potential dye; LV-to-AA substituted CHT, HEK293 cells;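 active = choline transporter activity left, mean of duplicates at 10 µM, below buffer-only control mean minus 3 SD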;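 also: depolarization triggered by choline at its EC90 following an EC20 pre-addition; 0% = hemicholinium-3 full block and 100% = buffer-only control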
HEK293 MPD ctr – counter-screen for CHT inhibitors: effect in parental HEK293 cells; shares compounds with CHT inh; membrane potential ratio readout (active if shifted either direction beyond buffer ±3SD; no single direction) at 10 µM; membrane potential dye, choline response; active = decrease or increase beyond buffer ±3SD; 4% of 2,400 active;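 also: parental cells lack the transporter so any hit is non-specific; ratio is peak minus trough fluorescence over baseline after EC90 choline challenge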
An asterisk follows results filed as active; i = inactive; . = no result given.

SMILES	CHT inh	CHT allo act	Rad51 HR inh	Cl transport mod	CHT block conf	HEK293 MPD ctr
COC(=O)CN(C)C(=O)c1ccc(OC)c(OC2CCN(C(C)C)CC2)c1	i	i	.	.	.	.
COCCNC(=O)C(c1ccncc1)N(C(=O)Cn1nnc2ccccc21)c1ccc(OC)cc1 (stereo unspecified)	i	i	2.9	0.572	.	.
CSc1ccccc1C(=O)NCCSc1ccc(C)cc1	i	i	.	.	.	.
COCCCNC(=O)c1ccc(OC)c(OC2CCN(C(C)C)CC2)c1	-6.04*	i	.	.	36.4%*	i
CC1=C(C(=O)Nc2cccc(C(=O)NC3CCCCC3C)c2)SCCO1 (stereo unspecified)	i	i	.	.	46.4%*	i
Cc1ccc(N=Cc2cc(Cc3ccccc3Cl)cc([N+](=O)[O-])c2O)c(O)c1	-7.81*	i	-102.8	-1.31	64.1%*	i
O=C(Cn1[nH]c(=O)c2ccccc2c1=O)OCC(=O)N1CCc2ccccc2C1	-5.42*	i	0.2	-1.62	i	i
O=C1CCc2cc(NS(=O)(=O)c3ccc([N+](=O)[O-])cc3)cc3c2N1CCC3	i	i	.	.	.	.
Cc1ccccc1NC(=O)c1cccc(S(=O)(=O)Oc2ccc([N+](=O)[O-])cc2)c1	-5.72*	i	-2.0	-0.451	i	i
COC(=O)[C@@H](NC(=O)N1CCC(Cc2ccccc2)CC1)C(C)C	i	i	.	.	.	.
COc1ccc(-c2cc(=O)c3cc(O)ccc3o2)cc1	-7.28*	i	-2.6	-0.203	41.1%*	i
COc1ccc2oc3cc(C)[n+]([O-])c(-c4ccc(Br)cc4)c3c2c1	i	i	-7.7	-1.07	.	.
O=C(COC(=O)c1cccc(Br)c1)NCCC1=CCCCC1	i	i	2.5	0.243	.	.
CC1C/C(=C/c2ccccn2)C(=O)/C(=C/c2ccccn2)C1 (stereo unspecified)	i	i	-0.6	0.242	.	.
Cc1ccc(S(=O)(=O)NC(=O)c2ccc(-c3ccc(C)c4ccccc34)o2)cc1	-5.01*	i	-1.4	.	i	i
O=C1COc2ccc(C(=O)c3ccccc3C(=O)NCc3ccccc3)cc2N1	i	i	3.7	.	.	.
COc1ccc(N=Cc2cc(Cc3ccccc3Cl)cc([N+](=O)[O-])c2O)cc1OC	-5.97*	i	-33.4	-2.1	i	i
CCOc1cccc(C2CC(=O)Nc3cc(OC)c(OC)cc32)c1 (stereo unspecified)	-6.73*	i	.	.	i	i
O=S(=O)(c1ccc(NC(=S)N/N=C/c2c3ccccc3cc3ccccc23)cc1)N1CCOCC1	i	i	.	0.571	.	.
CC(NC(=O)c1cccc(N(C)C)c1)c1ccc(-n2ccnc2)cc1 (stereo unspecified)	i	i	.	.	.	.
Oc1ccccc1C(=S)N1CCN(C(=S)c2ccccc2O)CC1	i	i	.	.	.	.
N/C(=N\O)c1ccc(N2CCN(c3ncccc3C(F)(F)F)CC2)nc1	-5.66*	i	3.0	-1.89	45.2%*	i
C=CCN1C(=NC(=O)COc2ccc(Cl)cc2)SC2CS(=O)(=O)CC21 (stereo unspecified)	i	i	.	.	.	.
COc1ccc(-c2sc(Nc3ccc(F)c(F)c3F)nc2CCC(=O)NN)cc1	-5.16*	i	.	.	i	i
CCN(C(=O)c1cc2c(=O)n3ccccc3nc2n1CCCOC)C1CCCCC1	-4.99*	i	.	.	44.8%*	i
SMILES	CHT inh	CHT allo act	Rad51 HR inh	Cl transport mod	CHT block conf	HEK293 MPD ctr
Cc1cccc(NC(=S)NNC(=O)c2ccc3c(c2)OCO3)c1	i	i	-31.9	2.54	.	.
COc1ccc(CNC(=S)NNC(=O)c2cc3ccccc3o2)cc1	i	i	.	.	.	.
O=C(O)CC1=C(Nc2ccccc2)C(=O)N(c2ccccc2)C1c1ccc(F)cc1 (stereo unspecified)	-6.4*	i	10.2	i	31.5%*	i
CC(=O)N1CC(C)Sc2ccc(S(=O)(=O)N3CCCCC3)cc21 (stereo unspecified)	i	i	.	.	.	.
CN1/C(=C\C=Nc2cc(S(=O)(=O)N3CCOCC3)ccc2N2CCOCC2)C(C)(C)c2ccccc21	i	i	7.9	-1.3	20.9%*	i
COc1ccc(CN(C(=O)c2ccco2)c2ccc(C)c(C)c2)cc1	i	i	3.7	-1.91	.	.
CCOc1ccccc1NC(=O)CSc1nc2ccccc2nc1N1CCCC1	-5.53*	i	.	.	i	i
COc1cc(/C=N/NC(=O)CNc2n[nH]c(=O)[nH]c2=O)ccc1O	i	i	1.2	0.492	.	.
CCOC(=O)C1=C(C)NC(=O)/C1=C\N(C)C	i	i	-16.6	.	.	.
CC(C)CCN1CCN(Cc2coc3ccccc3c2=O)CC1CCO (stereo unspecified)	i	i	.	.	.	.
Fc1ccc(CNn2cnnc2SCc2ccc(F)cc2)cc1	i	i	3.8	-1.01	.	.
COc1cc(OC)c2c(-c3ccccc3)cc(=O)oc2c1C(CCN1CCCC1)c1ccc2c(c1)OCO2 (stereo unspecified)	-6.49*	i	6.5	-0.322	49.5%*	i
CCOP(=O)(OCC)C(NC(=O)Nc1c(C)cc(C)cc1C)c1ccccc1 (stereo unspecified)	-5.97*	i	27.9	-1.23	i	i
CSCCNC(=O)c1ccc(OC2CCN(CCc3ccccc3)CC2)cc1	-5.23*	i	21.4	.	46.4%*	4.78*
Cc1ccc(C(=O)O)cc1NC(=S)NC(=O)c1ccc(COc2ccccc2)cc1	-6.54*	i	.	.	47.8%*	i
CC1(C)CC2(CC(c3ccccc3F)c3ccc(O)c(O)c3O2)NC(=S)N1 (stereo unspecified)	i	i	1.5	0.277	.	.
C/C=C/c1ccc(OCCCCN2CC(C)CC(C)C2)c(OC)c1 (stereo unspecified)	i	i	19.8	0.324	.	.
CCn1c(=O)cc(SCC(=O)NCc2ccc(C)o2)c2ccccc21	-5.08*	i	-0.9	.	i	i
CC(NC(=O)C1c2ccccc2Oc2ccccc21)C1CCCO1 (stereo unspecified)	-5.72*	i	-1.8	0.909	67.9%*	i
C=CCn1c(SCC(=O)NC(=O)NC2CCCC2)nnc1C1CCCCC1	-4.99*	i	0.9	-1.06	68.2%*	i
CCSc1ncnc2sc3c(c12)CCC3	i	i	-0.9	0.932	.	.

Bioassay records deposited in PubChem by several laboratories.
